{"source": "ChEMBL document CHEMBL3286203", "about": "“Reactive oxygen species (ROS) inducible DNA cross-linking agents and their effect on cancer cells and normal lymphocytes” (J Med Chem, 2014)", "key": {"[1]": {"system": "Hs-578T", "assay": "Cytotoxicity against human Hs578T cells assessed as growth inhibition at 10 uM after 48 hrs by SRB assay", "format": "functional, cell-based", "how_it_was_run": "(§1)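 NCI DTP 60-cell-line screen run at the NCI. Cells were grown in RPMI 1640 with 5% FBS and 2 mM L-glutamine. They were seeded at 5000–40 000 cells/well depending on doubling time and grown in two plates per line. Each was exposed to a single 10 μM dose for 48 h at 37 °C, 5% CO2, 95% air, 100% humidity. Read-out was percent growth.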"}, "[2]": {"assay": "Cytotoxicity against human OVCAR8 cells after 48 hrs by SRB assay", "format": "functional", "settings": "OVCAR-8, 48 h", "how_it_was_run": "(§2)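 GI50 from the NCI Developmental Therapeutics Program in vitro human tumor cell screen. Cell lines were maintained in RPMI 1640 with 5% fetal bovine serum and 2 mM L-glutamine. They were seeded at 5000–40 000 cells/well, depending on each line's doubling time, then exposed to drug for 48 h at 37 °C, 5% CO2.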"}, "[3]": {"system": "NCI-H460", "assay": "Cytotoxicity against human NCI-H460 cells after 48 hrs by SRB assay", "format": "functional", "settings": "NCI-H460, 48 h", "how_it_was_run": "as §2"}, "[4]": {"system": "HT-29", "assay": "Cytotoxicity against human HT-29 cells assessed as growth inhibition at 10 uM after 48 hrs by SRB assay", "format": "functional, cell-based", "how_it_was_run": "as §1"}, "[5]": {"system": "HCT-15", "assay": "Cytotoxicity against human HCT15 cells assessed as growth inhibition at 10 uM after 48 hrs by SRB assay", "format": "functional, cell-based", "how_it_was_run": "as §1"}, "[6]": {"system": "COLO 205", "assay": "Cytotoxicity against human COLO205 cells assessed as growth inhibition at 10 uM after 48 hrs by SRB assay", "format": "functional, cell-based", "how_it_was_run": "as §1"}, "[7]": {"system": "SR", "assay": "Cytotoxicity against human SR cells assessed as growth inhibition at 10 uM after 48 hrs by SRB assay", "format": "functional, cell-based", "how_it_was_run": "(§3)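 NCI-60 DTP human tumour line screen. Cells grown in RPMI 1640 with 5% fetal bovine serum and 2 mM L-glutamine, plated at 5000–40 000 cells/well according to doubling time. Single dose of 10 μM for 48 h at 37 °C, 5% CO2, 95% air, 100% humidity, two plates per line. Read-out is growth percent.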"}, "[8]": {"system": "OVCAR-4", "assay": "Cytotoxicity against human OVCAR4 cells assessed as growth inhibition at 10 uM after 48 hrs by SRB assay", "format": "functional, cell-based", "how_it_was_run": "(§4)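 Single-dose screen run by the NCI Developmental Therapeutics Program (NCI-60). Cells were grown in RPMI 1640 with 5% fetal bovine serum and 2 mM L-glutamine. They were plated at 5000–40 000 cells/well, depending on doubling time. Each line was run in two plates and exposed to 10 μM drug for 48 h at 37 °C, 5% CO2, 100% humidity. Read-out was growth percent.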"}, "[9]": {"system": "OVCAR-8", "assay": "Cytotoxicity against human OVCAR8 cells assessed as growth inhibition at 10 uM after 48 hrs by SRB assay", "format": "functional, cell-based", "how_it_was_run": "as §4"}, "[10]": {"system": "SF-268", "assay": "Cytotoxicity against human SF268 cells assessed as growth inhibition at 10 uM after 48 hrs by SRB assay", "format": "functional, cell-based", "how_it_was_run": "as §4"}, "[11]": {"system": "TK-10", "assay": "Cytotoxicity against human TK10 cells assessed as growth inhibition at 10 uM after 48 hrs by SRB assay", "format": "functional, cell-based", "how_it_was_run": "as §3"}, "[12]": {"system": "SNB-19", "assay": "Cytotoxicity against human SNB19 cells after 48 hrs by SRB assay", "format": "functional", "settings": "SNB-19, 48 h", "how_it_was_run": "(§5)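 GI50 from the NCI-60 DTP human tumour line screen. Lines grown in RPMI 1640 with 5% fetal bovine serum and 2 mM L-glutamine, plated at 5000–40 000 cells/well according to doubling time. Incubated 48 h at 37 °C, 5% CO2.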"}, "[13]": {"system": "NCI/ADR-RES", "assay": "Cytotoxicity against human NCI-ADR-RES cells assessed as growth inhibition at 10 uM after 48 hrs by SRB assay", "format": "functional, cell-based", "how_it_was_run": "as §4"}, "[14]": {"system": "SK-MEL-2", "assay": "Cytotoxicity against human SK-MEL-2 cells assessed as growth inhibition at 10 uM after 48 hrs by SRB assay", "format": "functional, cell-based", "how_it_was_run": "as §4"}, "[15]": {"system": "SK-MEL-5", "assay": "Cytotoxicity against human SK-MEL-5 cells after 48 hrs by SRB assay", "format": "functional", "settings": "SK-MEL-5, 48 h", "how_it_was_run": "as §2"}, "[16]": {"system": "Malme-3M", "assay": "Cytotoxicity against human MALME-3M cells assessed as growth inhibition at 10 uM after 48 hrs by SRB assay", "format": "functional, cell-based", "how_it_was_run": "as §1"}, "[17]": {"system": "A549", "assay": "Cytotoxicity against human A549 cells assessed as growth inhibition at 10 uM after 48 hrs by SRB assay", "format": "functional, cell-based", "how_it_was_run": "as §1"}, "[18]": {"assay": "Induction of [32P]-labeled 49-mer oligonucleotide duplex DNA 12 with GNC sequence at terminus (unknown origin) interstrand cross-linking at 1 mM after 16 hrs by PAGE", "how_it_was_run": "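32P-labelled 12a (1.0 μM) annealed with 1.5 equiv of 12b in 10 mM potassium phosphate pH 7 / 100 mM NaCl (65 °C for 3 min, then slow cooling). Duplex incubated with compound (final 1 μM–5 mM), with or without H2O2, in NaCl and potassium phosphate pH 8 at room temperature for 16 h. Quenched in formamide; 20% denaturing PAGE.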"}, "[19]": {"system": "RPMI-8226", "assay": "Cytotoxicity against human RPMI8226 cells after 48 hrs by SRB assay", "format": "functional", "settings": "RPMI-8226, 48 h", "how_it_was_run": "as §2"}, "[20]": {"system": "OVCAR-3", "assay": "Cytotoxicity against human OVCAR3 cells assessed as growth inhibition at 10 uM after 48 hrs by SRB assay", "format": "functional, cell-based", "how_it_was_run": "as §4"}, "[21]": {"system": "UACC-257", "assay": "Cytotoxicity against human UACC257 cells assessed as growth inhibition at 10 uM after 48 hrs by SRB assay", "format": "functional, cell-based", "how_it_was_run": "as §3"}, "[22]": {"assay": "Cytotoxicity against human UACC62 cells after 48 hrs by SRB assay", "format": "functional", "settings": "UACC-62, 48 h", "how_it_was_run": "as §5"}, "[23]": {"system": "M14", "assay": "Cytotoxicity against human M14 cells assessed as growth inhibition at 10 uM after 48 hrs by SRB assay", "format": "functional, cell-based", "how_it_was_run": "as §1"}, "[24]": {"system": "HCT-116", "assay": "Cytotoxicity against human HCT116 cells assessed as growth inhibition at 10 uM after 48 hrs by SRB assay", "format": "functional, cell-based", "how_it_was_run": "as §1"}, "[25]": {"system": "BT-549", "assay": "Cytotoxicity against human BT549 cells assessed as growth inhibition at 10 uM after 48 hrs by SRB assay", "format": "functional, cell-based", "how_it_was_run": "as §1"}, "[26]": {"system": "SNB-75", "assay": "Cytotoxicity against human SNB75 cells assessed as growth inhibition at 10 uM after 48 hrs by SRB assay", "format": "functional, cell-based", "how_it_was_run": "as §3"}, "[27]": {"system": "MDA-MB-435", "assay": "Cytotoxicity against human MDA-MB-435 cells assessed as growth inhibition at 10 uM after 48 hrs by SRB assay", "format": "functional, cell-based", "how_it_was_run": "as §4"}, "[28]": {"system": "T47D", "assay": "Cytotoxicity against human T47D cells assessed as growth inhibition at 10 uM after 48 hrs by SRB assay", "format": "functional, cell-based", "how_it_was_run": "as §3"}, "[29]": {"system": "SN12C", "assay": "Cytotoxicity against human SN12C cells assessed as growth inhibition at 10 uM after 48 hrs by SRB assay", "format": "functional, cell-based", "how_it_was_run": "as §3"}, "[30]": {"system": "SK-OV-3", "assay": "Cytotoxicity against human SKOV3 cells assessed as growth inhibition at 10 uM after 48 hrs by SRB assay", "format": "functional, cell-based", "how_it_was_run": "as §4"}, "[31]": {"system": "K562", "assay": "Cytotoxicity against human K562 cells assessed as growth inhibition at 10 uM after 48 hrs by SRB assay", "format": "functional, cell-based", "how_it_was_run": "as §1"}, "[32]": {"system": "KM12", "assay": "Cytotoxicity against human KM12 cells assessed as growth inhibition at 10 uM after 48 hrs by SRB assay", "format": "functional, cell-based", "how_it_was_run": "as §1"}}, "note": "Activity calls are given as the source filed them. No cut-off for these calls is given here.", "data": [{"smiles": "CC1(C)OB(c2ccc(N(CCCl)CCOS(C)(=O)=O)cc2)OC1(C)C", "values": [{"measurement": "growth inhibition (GI)", "setting": "[1]", "value": "Active"}, {"measurement": "GI50", "setting": "[2]", "value": 8.2, "unit": "µM"}, {"measurement": "GI50", "setting": "[3]", "value": 0.49, "unit": "µM"}, {"measurement": "growth inhibition (GI)", "setting": "[4]", "value": "Active"}, {"measurement": "growth inhibition (GI)", "setting": "[5]", "value": "Active"}, {"measurement": "growth inhibition (GI)", "setting": "[6]", "value": "Active"}, {"measurement": "growth inhibition (GI)", "setting": "[7]", "value": "Active"}, {"measurement": "growth inhibition (GI)", "setting": "[8]", "value": "Active"}, {"measurement": "growth inhibition (GI)", "setting": "[9]", "value": "Active"}, {"measurement": "growth inhibition (GI)", "setting": "[10]", "value": "Active"}, {"measurement": "growth inhibition (GI)", "setting": "[11]", "value": "Active"}, {"measurement": "GI50", "setting": "[12]", "value": 10.2, "unit": "µM"}, {"measurement": "growth inhibition (GI)", "setting": "[13]", "value": "Active"}, {"measurement": "growth inhibition (GI)", "setting": "[14]", "value": "Active"}, {"measurement": "GI50", "setting": "[15]", "value": 12.8, "unit": "µM"}, {"measurement": "growth inhibition (GI)", "setting": "[16]", "value": "Active"}, {"measurement": "growth inhibition (GI)", "setting": "[17]", "value": "Active"}, {"measurement": "Activity", "setting": "[18]", "value": "inactive"}, {"measurement": "GI50", "setting": "[19]", "value": 14.7, "unit": "µM"}, {"measurement": "growth inhibition (GI)", "setting": "[20]", "value": "Active"}, {"measurement": "growth inhibition (GI)", "setting": "[21]", "value": "Active"}, {"measurement": "GI50", "setting": "[22]", "value": 5.83, "unit": "µM"}, {"measurement": "growth inhibition (GI)", "setting": "[23]", "value": "Active"}, {"measurement": "growth inhibition (GI)", "setting": "[24]", "value": "Active"}, {"measurement": "growth inhibition (GI)", "setting": "[25]", "value": "Active"}, {"measurement": "growth inhibition (GI)", "setting": "[26]", "value": "Active"}, {"measurement": "growth inhibition (GI)", "setting": "[27]", "value": "Active"}, {"measurement": "growth inhibition (GI)", "setting": "[28]", "value": "Active"}, {"measurement": "growth inhibition (GI)", "setting": "[29]", "value": "Active"}, {"measurement": "growth inhibition (GI)", "setting": "[30]", "value": "Active"}, {"measurement": "growth inhibition (GI)", "setting": "[31]", "value": "Active"}, {"measurement": "growth inhibition (GI)", "setting": "[32]", "value": "Active"}]}]}
